Source: PubChem
DNMT1 block = human DNMT1 methyltransferase inhibitors, primary screen, biochemical, molecular beacon, fluorescence, HinP1I cleavage, uHTS | DNA (cytosine-5)-methyltransferase 1 (Homo sapiens), P26358 | inhibition (reported as % activation of signal), % at 10 µM | actives 0.83% (n = 360,000); in the data active = inhibition above about 50%
SUMO1 PPI mod = modulators of SUMO1 protein-protein interactions, primary screen, biochemical, uHTS; Small ubiquitin-related modifier 1 (Homo sapiens), P63165; SUMO1 binding to a labelled peptide, TR-FRET, 1 h; inhibition, % at 20 µM; actives 0.33% (n = 360,000); in the data active = inhibition above about 37%
Target sequence (P63165 whole entry, looked up): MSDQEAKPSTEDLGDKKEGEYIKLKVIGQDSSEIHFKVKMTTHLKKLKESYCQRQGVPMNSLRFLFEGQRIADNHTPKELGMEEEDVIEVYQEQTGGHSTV
GRK2 aptamer HTS = compounds blocking aptamer binding on GRK2 – biochemical, human GRK2, bead flow cytometry, HTS, primary screen; AID 488847, 2010; actives 0.59% (n = 330,000); FAM-aptamer displacement from GRK2; inhibition of aptamer binding, % at 10 µM;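 active = inhibition of aptamer binding above 40%, roughly 3 SD of noise, on plates passing a quality check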;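 also: median bead fluorescence of bound FAM aptamer so fluorescent compounds give negative values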
STEP inh = STEP phosphatase inhibitors, primary screen, biochemical, fluorescence intensity, uHTS; recombinant STEP, OMFP fluorogenic substrate; actives 0.25% (n = 360,000); AID 588621, 2011; Tyrosine-protein phosphatase non-receptor type 5 (Homo sapiens), P54829; inhibition, % at 20 µM;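 active = inhibition at 20 µM, scaled per plate between control wells, above about 37%, limit read from the data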;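 also: 0% = DMSO with enzyme and substrate and 100% = substrate only without enzyme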
Target sequence (P54829 whole entry, looked up): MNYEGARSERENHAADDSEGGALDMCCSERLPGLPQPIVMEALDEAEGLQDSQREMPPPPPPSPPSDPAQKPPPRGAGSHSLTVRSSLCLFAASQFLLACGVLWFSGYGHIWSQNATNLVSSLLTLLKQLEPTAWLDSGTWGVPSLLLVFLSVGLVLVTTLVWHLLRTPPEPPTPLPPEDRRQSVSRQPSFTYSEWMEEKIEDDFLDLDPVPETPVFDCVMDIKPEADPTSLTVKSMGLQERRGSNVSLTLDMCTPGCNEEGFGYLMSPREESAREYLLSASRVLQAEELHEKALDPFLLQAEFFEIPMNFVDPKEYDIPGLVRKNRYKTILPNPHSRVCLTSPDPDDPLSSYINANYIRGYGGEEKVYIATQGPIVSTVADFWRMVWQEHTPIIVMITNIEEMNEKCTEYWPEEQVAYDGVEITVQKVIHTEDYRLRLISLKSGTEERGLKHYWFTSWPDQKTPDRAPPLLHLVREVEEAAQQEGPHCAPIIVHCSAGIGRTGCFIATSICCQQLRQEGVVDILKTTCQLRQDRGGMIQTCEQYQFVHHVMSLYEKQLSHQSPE
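Material: STEP (striatal-enriched tyrosine phosphatase) enzyme, cell-free; Compound dosing: 20 µM single dose in 1% DMSO; Technique: fluorescence read at 480 nm ex / 540 nm em; Times: reaction 20 min, ambient temperature; Medium: 50 mM Bis-Tris pH 6.0 with 2.5 mM DTT and 0.005% Tween 20; Also added: OMFP at 25 µM.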
LMPTP inh = LMPTP phosphatase inhibitors, primary screen, biochemical, fluorescence intensity, uHTS; Low molecular weight phosphotyrosine protein phosphatase (Homo sapiens), P24666; recombinant LMPTP-A, OMFP fluorogenic substrate; inhibition, % at 20 µM; actives 0.22% (n = 360,000); AID 651560, 2012;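 active = compounds that cut the enzyme signal by at least half of the control window in the single-dose screen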;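 also: plate controls were DMSO wells with enzyme plus substrate for no effect and substrate without enzyme for full effect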
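Material: LMPTP-A; amount: 0.625 nM enzyme; doses: single 20 µM dose; times: reaction 50 min, room temperature, dark; technique: fluorescence intensity of OMFP turnover product; benchmarks: no-enzyme and uninhibited controls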
Scp1 inh = Scp-1 phosphatase inhibitors, primary screen, biochemical, colorimetric, uHTS; AID 493091, 2011; Recombinant Scp1, phosphopeptide, malachite green phosphate absorbance; inhibition, % at 20 µM; actives 0.88% (n = 340,000);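 active = inhibition above about 50% at 20 µM, limit read from the data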;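 also: plate controls were DMSO wells with enzyme for no effect and wells lacking enzyme for full effect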
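Material – SCP-1 phosphatase catalytic domain, residues 76-261 · Buffer or medium – Acidic Tris acetate buffer with magnesium and detergent · Also added – Phospho 17-mer peptide substrate · Compound – single 20 µM dose, 1% DMSO · Times – 45 min room-temperature reaction, 5 min colour, 30 min stabiliser · Technique – Phosphate-binding colour reagent, absorbance read at 630 nm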
Scp-1 conf = Scp-1 phosphatase inhibitors, retest, confirmation, biochemical, colorimetric, single concentration; shares compounds with Scp1 inh; recombinant SCP-1 catalytic domain, phosphate release, malachite green absorbance; actives 61% (n = 2,500); inhibition, % at 20 µM;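 also: plate controls were DMSO with enzyme for no effect and buffer wells lacking enzyme for full effect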
Scp-1 MG ctr = colorimetric readout interference by compounds, confirmation, artefact control for Scp-1 inhibitor project, biochemical, single concentration; Colorimetric interference counterscreen, malachite green absorbance 630 nm; shares compounds with Scp1 inh; AID 540313, 2011; 2,500 tested, under 10 active; apparent inhibition (interference), % at 20 µM;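 also: compounds added after enzyme reaction finished so only phosphate colour detection is probed; plate controls were DMSO wells with completed Scp-1 reaction for no effect and substrate wells lacking enzyme for full effect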
Scp1 DSF = Scp-1 binding by thermal shift, confirmation, orthogonal assay for Scp-1 inhibitor project, biophysical, differential scanning fluorimetry | thermal shift relative to vanadate control, % at 40 µM | actives 25% (n = 1,500) | Recombinant SCP1, Sypro Orange thermal shift Tm | AID 540329, 2011 | shares compounds with Scp1 inh;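 active = substances whose mean melting-temperature shift, as a percentage of the reference inhibitor's shift, reaches about 5.3%, limit read from the data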;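 also: 0% = Tm of DMSO wells and 100% = Tm with sodium orthovanadate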
Active calls of the source: *; / = not tested or not shown. This is a sample that favours compounds with a hit; in the whole collection about 2.2% have one here.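 The calls were made as follows, unless noted: active = inhibition of at least 30% at 20 µM; inactive = the rest.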

SMILES	DNMT1 block	SUMO1 PPI mod	GRK2 aptamer HTS	STEP inh	LMPTP inh	Scp1 inh	Scp-1 conf	Scp-1 MG ctr	others
C[n+]1cnc(-c2ccccc2)cc1-c1ccccc1	2	-23	2	-3	1	101*	86*	-12	Scp1 DSF=-20
Cc1ccc2c(=O)c(C(=O)c3ccc(F)cc3)cn(CC(=O)NCc3ccco3)c2n1	15	6	17	6	1	61*	52*	-15	Scp1 DSF=-2
COc1ccccc1CCNC(=O)c1cc(-c2ccccn2)nc2ccc(Br)cc12	/	/	0	/	/	/	/	/
Cc1nc2ccc(C(=O)N/N=C/c3ccccc3O)cc2[nH]1	1	-4	0	13	0	-5	/	/
N#Cc1cnc2nc1NCCCCCCC2	5	1	/	0	-2	/	/	/
COc1ccc(/C=C/C(=O)NC(=S)Nc2cc([N+](=O)[O-])ccc2O)cc1OC	-14	13	0	62*	56*	80*	54*	-10	Scp1 DSF=5.7*
CCOC(=O)c1c(NC(=O)C2C3C=CC(C3)C2(C)C(=O)O)sc2c1CCCC2 (stereo not drawn)	26	25	64*	10	1	53*	56*	-8	Scp1 DSF=-19
COc1ccc(C2=CC(=O)OC3(CCCCC3)O2)cc1	2	3	0	0	0	-9	/	/
COC(=O)C1=C(COc2ccccc2)NC(=O)NC1c1ccc(Cl)cc1 (stereo not drawn)	/	/	0	/	/	22	/	/
O=C(Nc1cccc(C(F)(F)F)c1)c1csc(-c2ccncc2)n1	5	4	1	-1	2	15	/	/
COc1ccc(C(=O)N(c2ccc(OC)cc2)S(=O)(=O)c2cccs2)cc1	1	1	0	2	0	-12	/	/
CN(C)S(=O)(=O)c1ccc(NC(=O)Cc2ccc(S(=O)(=O)N3CCOCC3)s2)cc1	17	-3	3	4	3	55*	58*	-12	Scp1 DSF=5
COc1ccc(CCNS(=O)(=O)c2cn(C)cn2)cc1OC	1	-3	0	-2	0	9	/	/
O=C(NCCCc1ccccc1)C1CC(=O)N(c2ccc3c(c2)OCCO3)C1 (stereo not drawn)	-8	2	0	2	2	-2	/	/
COC(=O)[C@H]1C[C@H](OC(=O)Nc2cccs2)[C@@]2(O)CN(S(=O)(=O)c3ccc(C)cc3)CC2[C@H]1C(=O)OC (stereo partly drawn)	-3	1	/	-2	1	/	/	/
CCOC1CCCc2oc(-c3ccc(N(C)C)cc3)c(C(=O)OC)c21 (stereo not drawn)	/	-7	/	/	1	/	/	/
COC(=O)[C@]12CCCCC=C1N(Cc1ccc3c(c1)OCO3)C(=O)[C@H](CC(=O)NCC13CC4CC(CC(C4)C1)C3)C2	/	4	/	/	7	/	/	/
Cc1ccc2nc(SCC(=O)Nc3ccc(F)cc3)nc(=O)n2c1	-2	-3	4	-2	-2	-3	/	/
COCCCNC(=O)c1cc2cc(Br)ccc2oc1=O	0	-20	0	-3	1	1	/	/
O=C(NCc1ccncc1)[C@@H]1CCCN1C(=O)[C@H]1CCCN1	/	-1	/	/	-3	/	/	/
O=C(Nc1nnc(C2CC2)s1)C1CC(=O)N(c2ccc3c(c2)OCCO3)C1 (stereo not drawn)	40	5	18	3	3	61*	56*	-18	Scp1 DSF=2
CCN(Cc1ccccc1)c1cc2c(c3c1ccn3C)C1CCC2C1 (stereo not drawn)	2	7	/	3	2	/	/	/
O=C(O)/C(=C\c1cccc([N+](=O)[O-])c1)c1ccc(S(=O)(=O)N2CCCCC2)s1	23	-12	1	2	4	52*	73*	-5	Scp1 DSF=20*
Brc1ccc(-c2nn3c(-c4ccccn4)nnc3s2)o1	8	-2	0	6	0	72*	50*	-11	Scp1 DSF=2
C[N+]1=C(/C=C/Nc2ccccc2Cl)C(C)(C)c2ccccc21	0	-6	1	1	0	99*	79*	-15	Scp1 DSF=-12
SMILES	DNMT1 block	SUMO1 PPI mod	GRK2 aptamer HTS	STEP inh	LMPTP inh	Scp1 inh	Scp-1 conf	Scp-1 MG ctr	others
N#Cc1ccc(NC(=O)COC(=O)CCc2nc3ccccc3c(=O)[nH]2)cc1	3	-1	0	-1	1	-5	/	/
Cc1ccc(N(CC(O)Cn2c3ccccc3c3ccccc32)S(C)(=O)=O)c(C)c1 (stereo not drawn)	-6	-3	3	-3	2	-8	/	/
O=c1[nH]c2cc3ccccc3cc2nc1-c1nnnn1C1CCCC1	/	-18	/	/	-1	/	/	/
c1ccc(CSc2cc3ccccc3[nH]2)cc1	-12	-4	1	0	2	-13	/	/
Cc1ccc(NC2CCCN(C(=O)CCc3scnc3C)C2)cc1C (stereo not drawn)	0	2	0	-3	1	55*	-8	-10
Cc1cccc(OCC(=O)Nc2ccncc2)c1C	2	-2	2	-3	-2	53*	-21	-16
CCn1c(=O)c(=O)[nH]c2cc(C(=O)NCc3ccc(F)cc3)ccc21	2	2	0	1	1	-4	-3	-5
CC(=O)OC1C2CCC1C([N+]1(C)CCCCC1)CC2 (stereo not drawn)	-1	-3	0	1	-2	94*	95*	-6	Scp1 DSF=-25
CN(C)c1ccc(/C=C2\C(=N)N3N=C(CC(=O)N4CCCC4)SC3=NC2=O)cc1Br	5	-2	0	-1	0	58*	-1	-9
CC(Oc1cccc(Cl)c1)C(=O)Nc1cc(=O)n(C)c(=O)n1C (stereo not drawn)	-1	3	0	-2	1	-6	-9	-2
